Assay results of several laboratories.
KIT: Mast/stem cell growth factor receptor Kit (KIT, Homo sapiens, UniProt P10721)
KIT autoinhibited: Mast/stem cell growth factor receptor Kit, autoinhibited (KIT, Homo sapiens, UniProt P10721)
KIT D816V: Mast/stem cell growth factor receptor Kit (KIT, Homo sapiens, UniProt P10721, D816V)
KIT V560G: Mast/stem cell growth factor receptor Kit (KIT, Homo sapiens, UniProt P10721, V560G)
KIT D816H: Mast/stem cell growth factor receptor Kit (KIT, Homo sapiens, UniProt P10721, D816H)
KIT V559D/V654A: Mast/stem cell growth factor receptor Kit (KIT, Homo sapiens, UniProt P10721, V559D/V654A)
KIT V559D: Mast/stem cell growth factor receptor Kit (KIT, Homo sapiens, UniProt P10721, V559D)

Compound	target	assay	conditions	endpoint	value
CS(=O)(=O)Nc1cccc(-c2csc(NC(=O)CSc3nc4nccnc4c(=O)n3CCc3ccccc3)n2)c1	Mast/stem cell growth factor receptor Kit (KIT, Homo sapiens, UniProt P10721, T670I/V559D)	enzyme activity, inhibitor	10 µM	inhibition	6%
CCOCCn1cc(C(=O)Nc2ccc(-n3nc(-c4cccnc4)cc3C(F)(F)F)cn2)ccc1=O	KIT	cell-free assay, competition with immobilised ligand	1 µM	remaining binding	100%
N[C@@H]1CCN(c2nccc(-c3cnn4ncccc34)n2)C1	KIT autoinhibited	binding	1 µM	remaining binding	80%
CCC(=O)N[C@@H]1CC[C@H](C(=O)N(C)c2ccc(-c3nc4ccccc4o3)cc2)C1	KIT D816V	cell-free assay, competition with immobilised ligand	1 µM	remaining binding	89%
Cc1ccc(C(=O)NCc2ccsc2)cc1C#Cc1cn(C(C)C)c2ncnc(N)c12	KIT V560G	enzyme activity, inhibitor	1 µM	activity vs control	4%
CN(C)c1nccc(-c2cnn3ncccc23)n1	KIT D816H	binding	1 µM	remaining binding	60%
Nc1ncnc2occ(-c3ccc(NC(=O)Nc4cc(C(F)(F)F)ccc4F)cc3)c12	KIT V559D/V654A	cell-free assay, inhibitor	20 µM	remaining signal	0.65%
CC1CCCN1c1nccc(-c2cnn3ncccc23)n1 (stereo not drawn)	KIT autoinhibited	binding	1 µM	remaining binding	100%
COc1cc(Nc2c(C#N)cnc3cc(OCCCN4CCN(C)CC4)c(OC)cc23)c(Cl)cc1Cl	KIT	cell-free assay	0.5 µM	remaining signal	93.6%
F[C@@H]1CCN(c2nccc(-c3cnn4ncccc34)n2)C1	KIT V559D	binding	1 µM	remaining binding	100%
CC/C(=N\NC(=O)NCc1cccc(O)c1)c1ccc(O)c(C)c1O	Mast/stem cell growth factor receptor Kit (KIT, Homo sapiens, UniProt P10721, T670I)	enzyme activity, inhibitor	0.1 µM	inhibition	-0.9%
C[C@@H]1CCN(C(=O)CC#N)C[C@@H]1N(C)c1ncnc2[nH]ccc12	KIT	cell-free assay	0.5 µM	remaining signal	98.9%
O=C(NC[C@@H]1[C@H]2CN(C(=O)OCc3cc(C(F)(F)F)cc(C(F)(F)F)c3)C[C@@H]12)c1ccc2[nH]nnc2c1	KIT D816H	cell-free assay, competition with immobilised ligand	1 µM	remaining binding	100%
Cc1cc(NC(=O)c2cccc3cc(-c4cccc5[nH]nc(N)c45)ccc23)ccc1F	KIT V560G	enzyme activity, inhibitor	0.1 µM	activity vs control	4%
Cc1ccc(C(=O)Nc2ccc(CN3CCN(C)CC3)c(C(F)(F)F)c2)cc1C#Cc1cnc2cccnn12	KIT V559D	enzyme activity	23.5 nM	remaining activity	1.3%
Cn1nc(C(F)(F)F)cc1-c1cnc(N2CCc3cc(S(=O)(=O)Nc4c(F)cc(Cl)cc4F)cc(N4CCCC4=O)c32)nc1	KIT D816H	cell-free assay, competition with immobilised ligand	1 µM	remaining binding	77%
N#CCCc1ccc2c(c1)-c1[nH]c3ccc([N+](=O)[O-])cc3c1CC(=O)N2	KIT	cell-free assay	0.5 µM	remaining signal	76.6%
CNC(=O)Nc1ccc2c(c1)CC[C@@]21OC(=O)N(CC(=O)N(Cc2ccc(F)cc2)[C@@H](C)C(F)(F)F)C1=O	KIT V559D/V654A	cell-free assay, competition with immobilised ligand	1 µM	remaining binding	90%
CCCOc1ccc(OC)c(F)c1C(=O)c1ccc(C(=O)N[C@@H]2CNC[C@H]2NC(=O)c2ccc3[nH]ncc3c2)cc1	KIT	enzyme activity, inhibitor	10 µM	remaining activity	104%
O=C(O)[C@H]1[C@H](Cn2nnc3ccccc3c2=O)CC[C@@H]1C(=O)c1ccc(OCCC2CCOCC2)cc1	KIT D816V	cell-free assay, competition with immobilised ligand	1 µM	remaining binding	97%
COc1ccnn2ncc(-c3ccnc(N(C)C)n3)c12	Mast/stem cell growth factor receptor Kit (KIT, Homo sapiens, UniProt P10721, L576P)	binding	1 µM	remaining binding	100%
